Results on 13 compounds are retold here after ChEMBL document CHEMBL4814011, “Discovery of a novel class of inhaled dual pharmacology muscarinic antagonist and β2 agonist (MABA) for the treatment of chronic obstructive pulmonary disease (COPD)” (Bioorg Med Chem Lett, 2021).

Active and inactive are the calls of the source. The calls are words filed in the database; no cut-off is given here.

For data set [1], the species on record is Cavia porcellus. The data set can be described thus: Activity at muscarinic M3 and adrenergic beta2 in guinea pig trachea assessed as time taken for compound action by MABA assay. The class given is tissue-based.
Data set [2] addresses Muscarinic acetylcholine receptor M3 (Homo sapiens, UniProt P20309). Kind of data set: Displacement of [3H]-N-methylscopolamine from human muscarinic M3 receptor.
The target of data set [3] is Beta-2 adrenergic receptor (Homo sapiens, UniProt P07550). Kind of data set: Displacement of 125I-cyanopindolol from human adrenergic beta2 receptor. An outline of the steps: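 Radioligand binding on cloned human β2 adrenoceptor, with displacement of 125I-cyanopindolol.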
Sequence of Beta-2 adrenergic receptor (P07550 whole entry): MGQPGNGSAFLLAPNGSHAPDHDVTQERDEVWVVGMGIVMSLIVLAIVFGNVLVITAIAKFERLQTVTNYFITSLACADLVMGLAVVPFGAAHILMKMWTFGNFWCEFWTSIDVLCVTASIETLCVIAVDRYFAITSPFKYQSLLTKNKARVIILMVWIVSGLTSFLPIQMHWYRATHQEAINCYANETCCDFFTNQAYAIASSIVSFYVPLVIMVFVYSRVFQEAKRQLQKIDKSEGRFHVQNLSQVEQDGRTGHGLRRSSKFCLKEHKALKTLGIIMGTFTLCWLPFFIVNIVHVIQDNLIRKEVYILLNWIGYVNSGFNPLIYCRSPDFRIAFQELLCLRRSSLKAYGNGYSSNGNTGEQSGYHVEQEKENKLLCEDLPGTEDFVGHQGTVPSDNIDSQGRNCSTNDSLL
Data set [4] concerns the target beta-2 adrenergic receptor (guinea pig). Kind of data set: Agonist activity at beta-2 adrenergic receptor in guinea pig trachea assessed as inhibition of histamine-induced contraction.
The nature of data set [5]: Protein binding in rat plasma. It counts as ADME, cell-free. The note with it: for fraction unbound: read-out: PPB (converted).
Data set [6] in a line: (§1) Antagonist activity at muscarinic M3 receptor in guinea pig trachea assessed as inhibition of carbachol-induced contraction. It counts as tissue-based, Cavia porcellus. An outline of the steps:
(§2)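 Isolated guinea pig tracheal tissue was contracted with the muscarinic agonist carbachol, and inhibition of contraction was scored. A parallel histamine (H1) challenge, opposed only by the β2 component, was used to estimate the β2 share.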

Data set [7] is described as follows: Protein binding in human plasma. As to conditions: for fraction unbound: read-out: PPB (converted). It counts as ADME, cell-free.
Data set [8] in a line: In vivo agonist activity at adrenergic beta2 receptor in guinea pig assessed as reduction in acetylcholine/histamine-induced bronchoconstriction at 3 mg/kg, IT(Intratracheal) measured after 24 hrs by Konzett-Roessler methodology relative to control. It counts as functional. The note with it: Cavia porcellus, inhaled or nasal.
The nature of data set [9]: In vivo agonist activity at adrenergic beta2 receptor in guinea pig assessed as reduction in acetylcholine/histamine-induced bronchoconstriction at 1 mg/kg, IT(Intratracheal) measured after 1 hr by Konzett-Roessler methodology relative to control. It counts as functional. The note with it: Cavia porcellus, inhaled or nasal.
Data set [10] can be described thus: In vivo agonist activity at adrenergic beta2 receptor in guinea pig assessed as reduction in acetylcholine/histamine-induced bronchoconstriction at 3 mg/kg, IT(Intratracheal) measured after 1 hr by Konzett-Roessler methodology relative to control. It counts as functional. The note with it: Cavia porcellus, inhaled or nasal.
A short description of data set [11]: In vivo agonist activity at adrenergic beta2 receptor in guinea pig assessed as reduction in acetylcholine/histamine-induced bronchoconstriction at 1 mg/kg, IT(Intratracheal) measured after 24 hrs by Konzett-Roessler methodology relative to control. The class given is functional. The note with it: Cavia porcellus, inhaled or nasal.
Data set [12] can be described thus: Protein binding in guinea pig plasma. The class given is ADME, cell-free, Cavia porcellus.
For data set [13], the species on record is Cavia porcellus. The description is as §1. It counts as tissue-based. The essentials: as §2

Sequence of Muscarinic acetylcholine receptor M3 (P20309 whole entry): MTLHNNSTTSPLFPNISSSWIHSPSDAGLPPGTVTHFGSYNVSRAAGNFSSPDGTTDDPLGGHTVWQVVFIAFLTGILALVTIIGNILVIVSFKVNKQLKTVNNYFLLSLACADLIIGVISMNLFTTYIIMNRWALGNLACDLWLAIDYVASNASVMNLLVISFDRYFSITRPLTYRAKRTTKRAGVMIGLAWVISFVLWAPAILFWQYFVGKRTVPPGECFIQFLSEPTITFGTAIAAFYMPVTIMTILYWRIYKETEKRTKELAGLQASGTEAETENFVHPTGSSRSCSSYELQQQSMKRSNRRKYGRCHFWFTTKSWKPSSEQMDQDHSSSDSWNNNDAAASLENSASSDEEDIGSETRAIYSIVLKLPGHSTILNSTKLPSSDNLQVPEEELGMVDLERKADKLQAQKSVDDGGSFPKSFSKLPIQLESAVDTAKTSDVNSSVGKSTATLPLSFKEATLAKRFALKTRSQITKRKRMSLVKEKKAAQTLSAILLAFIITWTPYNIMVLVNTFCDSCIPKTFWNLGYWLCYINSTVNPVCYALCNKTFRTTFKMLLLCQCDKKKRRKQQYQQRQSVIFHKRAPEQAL

Regarding `CCN(CCCNC[C@H](O)c1ccc(O)c2[nH]c(=O)ccc12)C(=O)c1ccc(COc2cccc(-c3ccc([C@@H](NC(=O)O[C@H]4CN5CCC4CC5)c4ccccc4)cc3)c2)cc1`, in the data set filed under Cavia porcellus [1], the TIME was above 3.75 h. In addition, the Ki was 0.251 nM in [2] and 0.0501 nM in [3]. Moreover, the pIC50 in data set [4] and in data set [6] was 9.5 throughout. Also, the results for the fraction unbound in data set [5] and in data set [7] were 0.06 and 0.04, respectively.
`O=C(NC(c1ccccc1)c1cccc(OCCCCCCCCCNC[C@H](O)c2ccc(O)c3[nH]c(=O)ccc23)c1)O[C@H]1CN2CCC1CC2` (stereo partly specified): the TIME in the data set listed under Cavia porcellus [1] was above 4.5 h. In addition, the Ki in data set [2] was 0.251 nM; in [3] it was 0.2 nM. Further, the pIC50 in data set [4] was 7.3; in data set [6], 7.5.
On to `O=C(N[C@@H](c1ccccc1)c1ccc(-c2cccc(OCc3ccc(C(=O)N(CCCNC[C@H](O)c4ccc(O)c5[nH]c(=O)ccc45)Cc4ccccc4)cc3)c2)cc1)O[C@H]1CN2CCC1CC2`, for which the TIME in the data set filed under Cavia porcellus [1] is above 3 h. The inhibition in vivo at 3 mg/kg in [8] came out at 20%; in data set [10], 63%. Further, the Ki was 0.126 nM in data set [2] and 0.1 nM in data set [3]. Further, the inhibition in vivo at 1 mg/kg in data set [9] amounted to 27%. Also, the negative-log IC50 (pIC50) in [4] is given as 9; in data set [6], 8.7. The fraction unbound in data set [5] was 0.03; in [7], below 0.01.
As for `O=C(N[C@@H](c1ccccc1)c1ccc(-c2cccc(OCc3ccc(C(=O)NCCCNC[C@H](O)c4ccc(O)c5[nH]c(=O)ccc45)cc3)c2)cc1)O[C@H]1CN2CCC1CC2`, the TIME in the data set filed under Cavia porcellus [1] was above 4.5 h. Moreover, the results for the inhibition constant Ki in [2] and in data set [3] were 0.1 nM and 0.0126 nM, respectively. Moreover, the pIC50 came to 9.8 in data set [4] and 9.7 in data set [6]. Moreover, the fraction unbound in data set [5] and in [7] was 0.05 throughout.
Regarding `O=C(NC(c1ccccc1)c1cccc(OCCCCCCCNC[C@H](O)c2ccc(O)c3[nH]c(=O)ccc23)c1)O[C@H]1CN2CCC1CC2` (stereo partly specified), in the data set listed under Cavia porcellus [1] (filed as modulator), the TIME is below 1.5 h. The Ki was 0.398 nM in data set [2] and 0.1 nM in [3]. The pIC50 in data set [4] is reported as 8.1; in [6] it was 9.3.
As for `O=C(N[C@@H](c1ccccc1)c1cccc(OCc2ccc(CCNC[C@H](O)c3ccc(O)c4[nH]c(=O)ccc34)cc2)c1)O[C@H]1CN2CCC1CC2`, in the data set filed under Cavia porcellus [1], the TIME is above 4.5 h. Further, the inhibition in vivo at 3 mg/kg in data set [8] was found to be 35%; in data set [10], 67%. For the same compound, the inhibition in vivo at 1 mg/kg came to 42% in data set [11] and 20% in data set [9]. For the same compound, the negative-log IC50 (pIC50) in data set [4] was determined as 9.1; in [6] it was 9.3. Moreover, the PPB in data set [5] is 98%; in data set [7], 98%; in data set [12] it was 99%.
Turning to `O=C(NC(c1ccccc1)c1cccc(OCCCCCCNC[C@H](O)c2ccc(O)c3[nH]c(=O)ccc23)c1)O[C@H]1CN2CCC1CC2` (stereo partly specified), in the data set listed under Cavia porcellus [1] (filed as modulator), the TIME is below 2.25 h. Moreover, the inhibitory constant (Ki) in [2] was 0.316 nM; in [3], 0.0158 nM. In addition, the values for the negative-log IC50 (pIC50) in [4] and in data set [6] were 9.8 and 9.9, respectively.
Regarding `O=C(N[C@H](c1ccccc1)c1cccc(OCCCCCCNC[C@H](O)c2ccc(O)c3[nH]c(=O)ccc23)c1)O[C@H]1CN2CCC1CC2`, the inhibition constant Ki in [2] is 3.98 nM; in [3], 0.0398 nM. In the data set listed under Cavia porcellus [13], the pIC50 result is “inactive”.
On to `O=C(NC(c1ccccc1)c1ccccc1)O[C@H]1CN2CCC1CC2`, for which the inhibitory constant (Ki) in [2] was 1.26 nM.
Turning to `O=C(N[C@@H](c1ccccc1)c1cccc(OCCCCCCNC[C@H](O)c2ccc(O)c3[nH]c(=O)ccc23)c1)O[C@H]1CN2CCC1CC2`, the inhibition constant Ki in data set [2] is 0.126 nM; in [3], 0.501 nM. Further, the pIC50 result in the data set listed under Cavia porcellus [13] is “inactive”.
On to `O=C(NC(c1ccccc1)c1cccc(OCCCCCCCCNC[C@H](O)c2ccc(O)c3[nH]c(=O)ccc23)c1)O[C@H]1CN2CCC1CC2` (stereo partly specified), for which the TIME in the data set listed under Cavia porcellus [1] (filed as modulator) is below 1.5 h. Also, the figures for the inhibition constant Ki in [2] and in data set [3] were 0.158 nM and 0.2 nM, respectively. In addition, the results for the pIC50 in [4] and in data set [6] were 7.8 and 8.7, respectively.
For `O=C(NC(c1ccccc1)c1ccc(OCCCCCCCCCNC[C@H](O)c2ccc(O)c3[nH]c(=O)ccc23)cc1)O[C@H]1CN2CCC1CC2` (stereo partly specified), in the data set listed under Cavia porcellus [1], the TIME was above 4.5 h. Moreover, the inhibition constant Ki in data set [2] is 10 nM; in data set [3], 0.251 nM. The pIC50 in [4] was 7.3; in [6], 8.3.
Take `O=C(NC(c1ccccc1)c1cccc(OCCCCCNC[C@H](O)c2ccc(O)c3[nH]c(=O)ccc23)c1)O[C@H]1CN2CCC1CC2` (stereo partly specified): the TIME in the data set filed under Cavia porcellus [1] (filed as modulator) was below 0.75 h. The inhibition constant Ki in [2] is 0.398 nM; in data set [3], 0.0251 nM. Besides, the pIC50 in data set [4] is given as 9; in data set [6], 8.5.
